In ChEMBL document CHEMBL1133009, “Permanently charged chiral 1,4-dihydropyridines: molecular probes of L-type calcium channels. Synthesis and pharmacological characterization of methyl(omega-trimethylalkylammonium) 1,4-dihydro-2,6-dimethyl-4-(3-nitrophenyl)-3,5-pyridinedicarboxylate iodide, calcium channel antagonists” (J Med Chem, 2000):

Legend:
GH4-C1 = assay: Pseudo Hill coefficient for the inhibition of Barium currents in GH4C1 cells was determined.; type: cell-based; conditions: Rattus norvegicus
Outline: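 Whole-cell voltage clamp of GH4C1 rat pituitary cells cultured 2-6 days, bathed in normal Tyrode's (pH 7.4). Held at -40 mV to inactivate T-type channels. Each DHP concentration (0.03-10 µM, increasing order) equilibrated 30 s, then a 200 or 50 ms pulse to +10 mV. Currents normalized to capacitance (pA/pF); IC50 and Hill slope fitted by Hill equation; 6-7 cells.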

[1] = molecular target: T1, Voltage-gated L-type calcium channel (Rattus norvegicus, UniProt P22002+Q02485+P27732); assay: Pseudo Hill coefficient for inhibition of [3H](+)-PN200-110 binding to GH4C1 cells under depolarized conditions (50 mM K+).; type: cell-based; conditions: gh4-c1
Outline: (§1)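 Intact GH4C1 cells attached to the culture dish, competition against [3H]-(+)-PN200-110 in depolarizing Hank's buffer (50 mM K+, pH 7.4). IC50 and slope from Hill equation fit; KI = IC50/(1+[L]/KD); n = 4-6 experiments, mean ± SEM.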

[2] = molecular target: T1, Voltage-gated L-type calcium channel; assay: Pseudo Hill coefficient for inhibition of [3H](+)-PN200-110 binding to GH4C1 cells; type: cell-based; conditions: gh4-c1
Outline: (§2)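 Competition against [3H]-(+)-PN200-110 in GH4C1 membranes, protein by Bradford. IC50 and pseudo Hill slope from Hill equation fit of specific DPM bound; KI = IC50/(1+[L]/KD); n = 4-6 experiments.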

[3] = Compound was tested for its inhibition of Barium currents in GH4C1 cells.; type: functional, cell-based, Rattus norvegicus; conditions: gh4-c1
[4] = molecular target: T1, Voltage-gated L-type calcium channel; assay: Inhibition of [3H](+)-PN200-110 binding to calcium channels of GH4C1 cells.; type: cell-based; conditions: gh4-c1; outline: as §2
[5] = molecular target: T1, Voltage-gated L-type calcium channel; assay: Inhibition of [3H](+)-PN200-110 binding to calcium channels of rat cerebral cortex membrane.; type: tissue-based
Outline: (§3)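 Rat cerebral cortex membranes, protein by Bradford, competition with [3H]-(+)-PN200-110. IC50 and pseudo Hill slope from Hill equation fit of specific DPM bound; KI = IC50/(1+[L]/KD); n = 4-6 experiments.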

[6] = molecular target: T2, Voltage-dependent L-type calcium channel subunit alpha-1C (Rattus norvegicus, UniProt P22002); assay: Inhibition of [3H](+)-PN200-110 binding to calcium channels of rat heart membranes.; type: cell membranes, Membrane
Outline: (§4)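 Using rat heart membranes (protein by Bradford), displacement of [3H]-(+)-PN200-110. IC50 and pseudo Hill slope from Hill equation fit; KI = IC50/(1+[L]/KD); n = 4-6 experiments.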

[7] = molecular target: T1, Voltage-gated L-type calcium channel; assay: Inhibition of [3H](+)-PN200-110 binding to calcium channels of GH4C1 cells under depolarized conditions (50 mM K+).; type: cell-based; conditions: gh4-c1; outline: as §1
[8] = molecular target: T1, Voltage-gated L-type calcium channel; assay: Pseudo Hill coefficient for inhibition of [3H](+)-PN200-110 binding to calcium channels of rat cerebral cortex membrane; type: tissue-based; outline: as §3
[9] = molecular target: T2, Voltage-dependent L-type calcium channel subunit alpha-1C; assay: Pseudo Hill coefficient for inhibition of [3H](+)-PN200-110 binding to calcium channels of rat heart membranes; type: cell membranes, Membrane; outline: as §4
[10] = molecular target: T1, Voltage-gated L-type calcium channel; assay: Inhibition of [3H](+)-PN200-110 binding to calcium channels of rat GH4C1 cells.; type: cell-based; conditions: gh4-c1; outline: as §2

T2 sequence (P22002 whole entry): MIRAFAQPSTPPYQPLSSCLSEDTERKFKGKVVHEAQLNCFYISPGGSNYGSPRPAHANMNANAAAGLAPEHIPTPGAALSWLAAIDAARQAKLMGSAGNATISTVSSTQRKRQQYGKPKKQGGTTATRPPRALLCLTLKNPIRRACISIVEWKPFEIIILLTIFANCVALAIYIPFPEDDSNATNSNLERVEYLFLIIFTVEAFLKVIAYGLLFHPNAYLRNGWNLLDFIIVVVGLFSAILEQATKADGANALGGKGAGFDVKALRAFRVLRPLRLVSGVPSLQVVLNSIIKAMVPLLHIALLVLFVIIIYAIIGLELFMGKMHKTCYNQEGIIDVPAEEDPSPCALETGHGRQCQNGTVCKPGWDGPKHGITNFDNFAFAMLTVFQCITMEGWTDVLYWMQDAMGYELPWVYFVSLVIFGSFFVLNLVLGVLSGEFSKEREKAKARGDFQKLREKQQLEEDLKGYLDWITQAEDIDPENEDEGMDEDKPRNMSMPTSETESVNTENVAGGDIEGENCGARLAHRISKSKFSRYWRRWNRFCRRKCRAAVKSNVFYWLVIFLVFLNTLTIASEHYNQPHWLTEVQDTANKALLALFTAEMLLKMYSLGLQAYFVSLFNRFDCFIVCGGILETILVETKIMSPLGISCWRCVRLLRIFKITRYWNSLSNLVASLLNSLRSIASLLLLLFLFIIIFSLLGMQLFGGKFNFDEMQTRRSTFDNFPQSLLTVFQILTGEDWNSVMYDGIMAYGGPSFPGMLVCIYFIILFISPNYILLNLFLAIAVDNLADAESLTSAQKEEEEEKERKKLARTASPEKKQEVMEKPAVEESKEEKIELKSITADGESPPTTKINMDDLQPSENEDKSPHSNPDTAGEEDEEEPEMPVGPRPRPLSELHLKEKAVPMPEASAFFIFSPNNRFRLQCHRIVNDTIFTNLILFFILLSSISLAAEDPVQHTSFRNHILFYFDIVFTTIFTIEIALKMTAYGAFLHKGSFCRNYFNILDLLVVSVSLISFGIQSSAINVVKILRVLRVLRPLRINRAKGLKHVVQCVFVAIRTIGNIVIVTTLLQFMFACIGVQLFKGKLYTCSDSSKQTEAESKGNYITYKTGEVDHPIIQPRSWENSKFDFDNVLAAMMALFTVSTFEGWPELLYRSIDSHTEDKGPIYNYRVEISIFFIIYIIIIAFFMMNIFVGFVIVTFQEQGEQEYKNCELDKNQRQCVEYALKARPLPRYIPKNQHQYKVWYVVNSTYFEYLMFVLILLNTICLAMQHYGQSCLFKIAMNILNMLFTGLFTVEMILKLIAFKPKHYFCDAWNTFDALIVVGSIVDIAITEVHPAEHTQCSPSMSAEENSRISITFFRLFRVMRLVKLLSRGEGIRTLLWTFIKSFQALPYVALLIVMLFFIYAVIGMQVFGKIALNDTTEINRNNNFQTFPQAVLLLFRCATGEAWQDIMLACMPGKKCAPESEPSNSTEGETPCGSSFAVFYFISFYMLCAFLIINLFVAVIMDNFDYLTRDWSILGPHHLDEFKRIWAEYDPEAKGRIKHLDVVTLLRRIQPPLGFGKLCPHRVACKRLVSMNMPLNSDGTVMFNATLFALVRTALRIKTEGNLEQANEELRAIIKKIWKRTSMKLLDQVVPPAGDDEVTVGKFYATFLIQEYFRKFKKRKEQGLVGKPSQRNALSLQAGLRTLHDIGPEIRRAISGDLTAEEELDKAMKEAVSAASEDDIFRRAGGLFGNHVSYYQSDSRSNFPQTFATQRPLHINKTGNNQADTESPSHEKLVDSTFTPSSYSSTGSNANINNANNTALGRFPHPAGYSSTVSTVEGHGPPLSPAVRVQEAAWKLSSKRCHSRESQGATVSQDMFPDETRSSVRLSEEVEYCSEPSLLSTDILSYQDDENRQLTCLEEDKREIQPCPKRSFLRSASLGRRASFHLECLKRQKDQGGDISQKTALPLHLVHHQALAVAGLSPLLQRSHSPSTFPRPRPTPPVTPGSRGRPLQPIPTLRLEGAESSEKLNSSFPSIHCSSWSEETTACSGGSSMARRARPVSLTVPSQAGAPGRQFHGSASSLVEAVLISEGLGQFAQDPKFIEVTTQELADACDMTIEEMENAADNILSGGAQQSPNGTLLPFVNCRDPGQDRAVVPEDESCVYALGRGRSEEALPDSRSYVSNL

| nH [1] | nH [2] | IC50 [3] [nM] | Ki [4] [nM] | Ki [5] [nM] | Ki [6] [nM] | Ki [7] [nM] | nH [8] | nH [9] | Ki [10] [nM] | SMILES | nH (GH4-C1) |
| --- | --- | --- | --- | --- | --- | --- | --- | --- | --- | --- | --- |
| 1.7 | 0.9 | 17700 | 2111 | 1372 | 1510 | 248.5 | 1 | 1 | – | COC(=O)C1=C(C)NC(C)=C(C(=O)OCC[N+](C)(C)C)C1c1cccc([N+](=O)[O-])c1.[I-] (racemic) | 0.7 |
| 1.1 | 1.3 | 1400 | – | 24.6 | 8 | 129.2 | 1.6 | 1.2 | 11.4 | COC(=O)C1=C(C)NC(C)=C(C(=O)OCCCCCCCC[N+](C)(C)C)[C@H]1c1cccc([N+](=O)[O-])c1.[I-] | 1 |
| 1.3 | 1.5 | 1500 | – | 37.2 | 99.2 | 68.6 | 1.4 | 1.1 | 16.8 | COC(=O)C1=C(C)NC(C)=C(C(=O)OCCCCCCCC[N+](C)(C)C)C1c1cccc([N+](=O)[O-])c1.[I-] (racemic) | 0.9 |
| 0.5 | 0.6 | 271000 | 48120 | 14013 | 13700 | 3988 | 0.8 | 0.9 | – | COC(=O)C1=C(C)NC(C)=C(C(=O)OCC[N+](C)(C)C)[C@@H]1c1cccc([N+](=O)[O-])c1.[I-] | 0.3 |
| 1 | 1.2 | 5100 | – | 717.8 | 497 | 895 | 1 | 1.1 | 420 | COC(=O)C1=C(C)NC(C)=C(C(=O)OCCCCCCCC[N+](C)(C)C)[C@@H]1c1cccc([N+](=O)[O-])c1.[I-] | 0.8 |
| 0.9 | 0.9 | 28100 | – | 1246 | 999 | 651 | 0.9 | 1 | 1940 | COC(=O)C1=C(C)NC(C)=C(C(=O)OCC[N+](C)(C)C)[C@H]1c1cccc([N+](=O)[O-])c1.[I-] | 0.4 |
